Experimental findings from ChEMBL document CHEMBL4118021, “Studies of TAK1-centered polypharmacology with novel covalent TAK1 inhibitors” (Bioorg Med Chem, 2017) are described below.

Holding throughout (format): cell-based
Experiment [1] concerns the target Ribosomal protein S6 kinase alpha-1 (Homo sapiens) (UniProt Q15418). Description: Inhibition of RSK1 domain1 in human SKCO1 cells at 1 uM after 4 hrs using biotin labeled DLKPENILLDEEGHIK probe by mass-spectrometric analysis relative to control. As to conditions: pooled result: one value given for 3 cell lines, strains, targets or settings. The procedure, abridged:
(§1)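 Live SK-CO-1 cells exposed to compound at 1 μM or DMSO for 4 h (KiNativ). Lysates then labeled with lysine-reactive ATP/ADP-biotin probe, and probe-labeled kinase peptides quantified by mass spectrometry. Percent inhibition of probe-dependent recovery calculated relative to DMSO-treated cells.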

The target in experiment [2] is 5'-AMP-activated protein kinase catalytic subunit alpha-2 (Homo sapiens) (UniProt P54646). Put plainly: Inhibition of AMPKa2 in human SKCO1 cells at 1 uM after 4 hrs using biotin labeled DLKPENVLLDAHMNAK probe by mass-spectrometric analysis relative to control. The method in brief: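 Live SK-CO-1 cells were treated 4 h with compound at 1 μM or DMSO, then lysed. Lysates were labeled with a lysine-reactive ATP/ADP-biotin probe and analysed by mass spectrometry. Percent inhibition is the loss of probe-dependent recovery of the kinase peptide relative to DMSO.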
Sequence of 5'-AMP-activated protein kinase catalytic subunit alpha-2 (Homo sapiens) (P54646 whole entry, looked up): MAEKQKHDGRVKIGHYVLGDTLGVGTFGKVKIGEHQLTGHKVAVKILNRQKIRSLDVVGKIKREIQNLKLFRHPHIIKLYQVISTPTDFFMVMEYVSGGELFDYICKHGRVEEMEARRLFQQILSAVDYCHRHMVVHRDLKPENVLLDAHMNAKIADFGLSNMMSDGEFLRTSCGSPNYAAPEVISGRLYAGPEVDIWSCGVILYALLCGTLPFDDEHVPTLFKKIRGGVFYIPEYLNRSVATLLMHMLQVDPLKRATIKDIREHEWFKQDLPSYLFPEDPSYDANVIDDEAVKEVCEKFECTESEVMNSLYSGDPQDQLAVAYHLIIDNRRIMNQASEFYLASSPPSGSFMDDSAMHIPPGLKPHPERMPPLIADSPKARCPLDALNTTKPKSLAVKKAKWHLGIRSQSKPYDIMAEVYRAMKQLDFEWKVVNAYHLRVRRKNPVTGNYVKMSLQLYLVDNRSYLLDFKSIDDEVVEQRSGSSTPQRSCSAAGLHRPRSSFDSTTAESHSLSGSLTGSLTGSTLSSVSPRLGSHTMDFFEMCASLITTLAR

The target of experiment [3] is Ribosomal protein S6 kinase beta-2 (Homo sapiens) (UniProt Q9UBS0). Put plainly: Inhibition of p70S6Kb in human SKCO1 cells at 1 uM after 4 hrs using biotin labeled DLKPENIMLSSQGHIK probe by mass-spectrometric analysis relative to control. The procedure, abridged: as §1
Sequence of Ribosomal protein S6 kinase beta-2 (Homo sapiens) (Q9UBS0 whole entry): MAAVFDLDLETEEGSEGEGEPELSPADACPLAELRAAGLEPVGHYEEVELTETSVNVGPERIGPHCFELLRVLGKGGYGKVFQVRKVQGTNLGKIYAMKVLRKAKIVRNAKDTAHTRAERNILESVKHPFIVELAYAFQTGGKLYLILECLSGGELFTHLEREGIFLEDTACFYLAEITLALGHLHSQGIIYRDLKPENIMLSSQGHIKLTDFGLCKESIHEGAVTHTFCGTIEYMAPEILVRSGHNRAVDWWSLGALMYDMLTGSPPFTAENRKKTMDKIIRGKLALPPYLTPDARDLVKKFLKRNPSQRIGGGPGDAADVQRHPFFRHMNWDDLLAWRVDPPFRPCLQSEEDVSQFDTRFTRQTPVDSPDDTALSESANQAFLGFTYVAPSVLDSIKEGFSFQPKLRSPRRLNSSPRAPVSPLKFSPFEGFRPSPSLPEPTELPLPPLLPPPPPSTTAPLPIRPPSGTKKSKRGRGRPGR
Experiment [4] concerns the target 1-phosphatidylinositol 3-phosphate 5-kinase (Homo sapiens) (UniProt Q9Y2I7). Description: Inhibition of PIP5K3 in human SKCO1 cells at 1 uM after 4 hrs using biotin labeled GGKSGAAFYATEDDRFILK probe by mass-spectrometric analysis relative to control. The procedure, abridged: as §1
The target in experiment [5] is T1, STE20-related kinase adapter protein beta (Homo sapiens) (UniProt Q9C0K7).
T1 sequence (whole entry): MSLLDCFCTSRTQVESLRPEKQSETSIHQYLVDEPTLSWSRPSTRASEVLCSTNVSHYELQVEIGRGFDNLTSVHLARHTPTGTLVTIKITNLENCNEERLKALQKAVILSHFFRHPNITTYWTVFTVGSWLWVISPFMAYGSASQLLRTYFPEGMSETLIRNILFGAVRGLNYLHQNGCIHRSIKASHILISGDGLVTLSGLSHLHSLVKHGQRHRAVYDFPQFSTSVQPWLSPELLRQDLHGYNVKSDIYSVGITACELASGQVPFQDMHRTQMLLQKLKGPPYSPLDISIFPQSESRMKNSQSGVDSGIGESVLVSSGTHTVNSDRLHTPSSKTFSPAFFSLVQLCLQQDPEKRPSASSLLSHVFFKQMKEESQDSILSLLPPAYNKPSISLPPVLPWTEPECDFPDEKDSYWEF
Put plainly: Inhibition of STLK6 in human SKCO1 cells at 1 uM after 4 hrs using biotin labeled SIKASHILISGDGLVTLSGLSHLHSLV probe by mass-spectrometric analysis relative to control. The procedure, abridged: as §1

Experiment [6] concerns the target Cyclin-dependent kinase 18 (Homo sapiens) (UniProt Q07002). Description: Inhibition of PCTAIRE3 in human SKCO1 cells at 1 uM after 4 hrs using biotin labeled SKLTENLVALKEIR probe by mass-spectrometric analysis relative to control. The method in brief:
as §1

Experiment [7] addresses T2, Serine/threonine-protein kinase 4 (Homo sapiens) (UniProt Q13043).
T2 sequence (whole entry): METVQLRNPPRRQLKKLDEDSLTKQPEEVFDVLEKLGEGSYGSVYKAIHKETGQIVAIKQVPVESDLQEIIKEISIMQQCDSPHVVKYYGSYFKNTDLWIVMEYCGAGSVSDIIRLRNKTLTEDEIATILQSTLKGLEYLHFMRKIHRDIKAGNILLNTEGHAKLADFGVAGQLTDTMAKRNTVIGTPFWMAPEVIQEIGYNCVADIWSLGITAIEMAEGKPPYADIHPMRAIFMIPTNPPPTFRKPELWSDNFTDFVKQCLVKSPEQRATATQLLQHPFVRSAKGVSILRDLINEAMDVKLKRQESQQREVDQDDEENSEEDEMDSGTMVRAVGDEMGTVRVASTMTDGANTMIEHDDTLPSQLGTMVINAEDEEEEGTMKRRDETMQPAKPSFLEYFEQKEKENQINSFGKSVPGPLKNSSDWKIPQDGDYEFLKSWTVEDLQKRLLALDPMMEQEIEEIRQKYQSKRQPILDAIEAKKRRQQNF
Put plainly: Inhibition of MST1 in human SKCO1 cells at 1 uM after 4 hrs using biotin labeled ETGQIVAIKQVPVESDLQEIIK probe by mass-spectrometric analysis relative to control. The procedure, abridged:
as §1

The target of experiment [8] is T3, Inhibitor of nuclear factor kappa-B kinase subunit beta (Homo sapiens) (UniProt O14920).
T3 sequence (whole entry): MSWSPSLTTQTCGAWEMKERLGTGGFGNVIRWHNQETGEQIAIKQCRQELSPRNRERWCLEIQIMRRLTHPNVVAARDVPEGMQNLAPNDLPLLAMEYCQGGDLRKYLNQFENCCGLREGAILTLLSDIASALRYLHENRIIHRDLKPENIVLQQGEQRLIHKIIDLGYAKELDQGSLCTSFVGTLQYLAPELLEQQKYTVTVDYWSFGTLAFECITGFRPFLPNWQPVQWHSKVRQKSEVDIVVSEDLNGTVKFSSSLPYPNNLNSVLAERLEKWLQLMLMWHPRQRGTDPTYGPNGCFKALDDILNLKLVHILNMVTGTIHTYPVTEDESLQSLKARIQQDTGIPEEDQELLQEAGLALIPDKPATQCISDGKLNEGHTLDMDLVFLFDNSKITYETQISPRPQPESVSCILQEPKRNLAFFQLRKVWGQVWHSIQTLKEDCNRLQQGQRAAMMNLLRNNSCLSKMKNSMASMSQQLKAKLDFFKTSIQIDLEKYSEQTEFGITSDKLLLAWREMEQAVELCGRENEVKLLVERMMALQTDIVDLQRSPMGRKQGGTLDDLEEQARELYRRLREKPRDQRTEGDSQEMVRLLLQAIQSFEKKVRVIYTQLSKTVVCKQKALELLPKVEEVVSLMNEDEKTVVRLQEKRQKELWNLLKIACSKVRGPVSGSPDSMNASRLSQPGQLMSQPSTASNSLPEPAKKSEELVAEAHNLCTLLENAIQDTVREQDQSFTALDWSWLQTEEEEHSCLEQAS
Put plainly: Inhibition of IKKb in human SKCO1 cells at 1 uM after 4 hrs using biotin labeled DLKPENIVLQQGEQR probe by mass-spectrometric analysis relative to control.

For experiment [9], the target named is Ribosomal protein S6 kinase (Homo sapiens) (UniProt P51812+Q9UBS0+O75676+Q15349+O75582+P23443+Q9UK32+Q15418). Description: Inhibition of p70S6K in human SKCO1 cells at 1 uM after 4 hrs using biotin labeled DLKPENIMLNHQGHVK probe by mass-spectrometric analysis relative to control. The procedure, abridged: as §1
In experiment [10] the target is Serine/threonine-protein kinase MARK2 (Homo sapiens) (UniProt Q7KZI7). Description: Inhibition of MARK2 in human SKCO1 cells at 1 uM after 4 hrs using biotin labeled EVAVKIIDKTQLNSSSLQK probe by mass-spectrometric analysis relative to control.
Sequence of Serine/threonine-protein kinase MARK2 (Homo sapiens) (Q7KZI7 whole entry): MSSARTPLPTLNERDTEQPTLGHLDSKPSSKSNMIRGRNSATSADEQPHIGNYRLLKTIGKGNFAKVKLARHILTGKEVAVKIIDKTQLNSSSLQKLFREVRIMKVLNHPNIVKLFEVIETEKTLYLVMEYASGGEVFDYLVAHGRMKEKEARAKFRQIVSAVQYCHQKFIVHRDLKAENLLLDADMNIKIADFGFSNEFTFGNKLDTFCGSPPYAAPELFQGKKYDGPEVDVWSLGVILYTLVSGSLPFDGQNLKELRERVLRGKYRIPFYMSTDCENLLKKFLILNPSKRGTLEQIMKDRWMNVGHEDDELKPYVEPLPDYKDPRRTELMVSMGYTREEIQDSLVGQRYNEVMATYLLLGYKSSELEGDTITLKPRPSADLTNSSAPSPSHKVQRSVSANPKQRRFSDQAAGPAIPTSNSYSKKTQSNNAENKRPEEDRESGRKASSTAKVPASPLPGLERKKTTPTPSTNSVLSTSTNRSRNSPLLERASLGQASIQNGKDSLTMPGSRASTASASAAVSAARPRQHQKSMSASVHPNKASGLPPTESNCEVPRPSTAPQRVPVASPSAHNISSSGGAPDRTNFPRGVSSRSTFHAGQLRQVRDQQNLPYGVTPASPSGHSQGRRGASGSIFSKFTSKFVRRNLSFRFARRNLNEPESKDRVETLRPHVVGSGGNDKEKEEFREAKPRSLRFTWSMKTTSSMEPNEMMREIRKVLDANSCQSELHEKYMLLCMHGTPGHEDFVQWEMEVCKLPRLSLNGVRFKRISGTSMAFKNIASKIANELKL

Sequence of Ribosomal protein S6 kinase alpha-1 (Homo sapiens) (Q15418 whole entry, the tested form may be a part): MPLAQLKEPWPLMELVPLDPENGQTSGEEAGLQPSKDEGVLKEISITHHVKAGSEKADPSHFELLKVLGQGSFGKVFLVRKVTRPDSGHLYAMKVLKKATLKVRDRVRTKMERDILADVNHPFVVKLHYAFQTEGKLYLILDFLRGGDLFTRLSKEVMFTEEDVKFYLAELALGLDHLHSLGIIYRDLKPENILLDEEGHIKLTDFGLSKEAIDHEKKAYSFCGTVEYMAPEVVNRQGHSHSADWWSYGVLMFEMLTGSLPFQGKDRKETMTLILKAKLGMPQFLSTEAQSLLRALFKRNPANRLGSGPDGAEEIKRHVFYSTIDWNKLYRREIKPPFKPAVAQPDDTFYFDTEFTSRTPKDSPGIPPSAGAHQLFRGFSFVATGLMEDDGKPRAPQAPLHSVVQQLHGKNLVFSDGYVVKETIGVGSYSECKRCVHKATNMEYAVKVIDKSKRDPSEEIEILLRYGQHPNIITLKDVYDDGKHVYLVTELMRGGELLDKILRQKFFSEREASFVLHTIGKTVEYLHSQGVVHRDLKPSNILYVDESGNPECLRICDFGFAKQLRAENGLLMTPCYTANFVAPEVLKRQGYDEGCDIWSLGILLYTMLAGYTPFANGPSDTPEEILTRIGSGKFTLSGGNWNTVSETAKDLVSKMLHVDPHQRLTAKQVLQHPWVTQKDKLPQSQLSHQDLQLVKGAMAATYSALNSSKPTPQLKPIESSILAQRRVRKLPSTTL
Sequence of Cyclin-dependent kinase 18 (Homo sapiens) (Q07002 whole entry): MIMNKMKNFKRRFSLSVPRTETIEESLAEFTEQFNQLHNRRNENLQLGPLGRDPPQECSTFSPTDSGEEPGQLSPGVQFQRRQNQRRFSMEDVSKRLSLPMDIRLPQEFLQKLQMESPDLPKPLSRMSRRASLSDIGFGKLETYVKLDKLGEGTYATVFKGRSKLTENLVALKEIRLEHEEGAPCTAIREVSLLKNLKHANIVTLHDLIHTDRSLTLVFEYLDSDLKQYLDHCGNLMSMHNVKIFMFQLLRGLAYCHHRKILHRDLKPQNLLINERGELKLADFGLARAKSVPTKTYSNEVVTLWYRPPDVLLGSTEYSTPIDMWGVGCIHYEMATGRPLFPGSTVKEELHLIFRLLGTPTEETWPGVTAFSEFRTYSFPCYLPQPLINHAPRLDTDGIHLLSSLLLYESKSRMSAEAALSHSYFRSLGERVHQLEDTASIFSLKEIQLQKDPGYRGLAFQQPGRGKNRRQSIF

What is called inhibition is the relative decrease from the control value, in per cent. For the molecule `C=CC(=O)Nc1ccccc1Oc1nc(Nc2cnn(CCOC)c2)ncc1Cl`, the inhibition is 13% in experiment [1]; 0.2% in [2]; -1.5% in [3]; 54.1% in experiment [4]; 34.4% in [5]; 21.9% in experiment [6]. For the same molecule, the inhibition is -0.9% in [7], -9% in experiment [8], 14.3% in [9] and 6.3% in experiment [10].
In the case of `C=CC(=O)Nc1ccccc1Nc1nc(Nc2ccc(N3CCN(C)CC3)cc2)ncc1Cl`, the inhibition in [1] stood at 42.5%; in experiment [2] it was 76%; in [3] it was 3.3%; in [4] it was 61.5%; in experiment [5] it was 27.1%; in [6], 3.7%. The inhibition was -6.4% in experiment [7], 15.3% in experiment [8], 16.3% in experiment [9] and 2.5% in [10].
With `COc1cc(O)c2c(c1)/C=C/C[C@H](O)[C@H](O)C(=O)/C=C\C[C@H](C)OC2=O`, the inhibition in [1] is 65.4%; in [2], 33.6%; in experiment [3], 54.6%; in experiment [4], 64.9%; in experiment [5] it was 24.9%; in experiment [6], 21.2%. Also, the inhibition in experiment [7] is -4.7%; in experiment [8], -3%; in experiment [9] it was 45.5%; in experiment [10], -8.1%.
